# Assay outcomes as filed in PubChem.
# SIAE primary: inhibitors of human sialic acid acetylesterase SIAE | 0.69% of 370,000 active | SIAE FP-Rh probe binding, fluorescence polarization | Q9HAT2 | inhibition, % at 9.66 µM;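 active = inhibition above a cutoff: mean of compounds within the control limits plus 3 SD of those, cut at about 17% in these data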;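 note: 0% = plate median of compound wells and 100% = probe without SIAE protein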
# TCR-CD3 inh: blocks the human TCR-CD3 interaction. TAMRA-labeled TCR probe fluorescence, biochemical. inhibition, % at 9.4 µM. 0.37% of 360,000 active; in the data active = inhibition above about 19%;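 note: recombinant mutant TCR 2C K166C tagged with TAMRA read by polarization; 0% = receptor in buffer alone and 100% = receptor with positive control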
# Tn6 DDE FP: DD(E)-Tn6 binding inhibition, primary FP screen | Fibrin DD(E) TRITC-Tn6 fluorescence polarization displacement | P02675 | 0.21% of 370,000 active | inhibition, % at 8.3 µM;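 active = inhibition above a per-campaign cutoff: mean of compounds within control limits plus 3 SD, cut at about 15% in these data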;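 note: 0% = median of all compound wells on the plate and 100% = blocking peptide control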
# ABHD4 inh: ABHD4 (mouse) inhibition, primary FP screen. Q8VD66. purified mABHD4, FP-Rh probe fluorescence polarization. inhibition, % at 8.92 µM. 0.54% of 370,000 active. AID 720543;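 active = inhibition exceeding the mean over every tested compound plus 3 SD, cut at about 30% in these data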;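 note: 0% = plate median of compound wells and 100% = S159A mutant with DMSO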
#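 Assay system: mABHD4 protein; medium: HEPES pH 7.0, NaCl, Pluronic buffer; dosing: 8.92 µM, single dose; schedule: 45 min + 60 min at 25 °C; signal: FP readout, ex 525 nm / em 598 nm; read-out: normalized percent inhibition of probe labeling; repeats: single replicate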
# DDE Tn7 FP inh: disrupts Tn7 cyclic peptide binding to fibrin D-Dimer-E complex. AID 720508. P02675. inhibition, % at 8.3 µM. 0.13% of 370,000 active. FP displacement of FITC-Tn7 peptide from fibrin DD(E); 0% = median of compound wells per plate;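 active = inhibition above the mean of compounds falling within the control limits plus 3 SD of them, cut at about 14% in these data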;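 note: 0% = plate median of compound wells and 100% = 10 µM Aha-Tn7 peptide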
#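 Also added: labelled Tn7 tracer, 0.1 µM; Assay system: human fibrin DD(E) protein; Amount: 2 µM fibrin DD(E); Schedule: 10 min compound pre-incubation, 3 h probe incubation at room temperature; Repeats: one replicate per compound; Read-out basis: percent inhibition; Measured by: fluorescence polarization of the labelled Tn7 tracer.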
# HTRA1 inhibitor: HTRA1 (human) protease inhibition; recombinant HTRA1, FP-rhodamine activity-based probe, fluorescence polarization; 0.5% of 340,000 active; Q92743; inhibition, % at 5.96 µM; in the data active = inhibition above about 36%;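 note: 0% = enzyme with DMSO and 100% = wells lacking enzyme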
# Target sequence (Q92743 whole entry, looked up): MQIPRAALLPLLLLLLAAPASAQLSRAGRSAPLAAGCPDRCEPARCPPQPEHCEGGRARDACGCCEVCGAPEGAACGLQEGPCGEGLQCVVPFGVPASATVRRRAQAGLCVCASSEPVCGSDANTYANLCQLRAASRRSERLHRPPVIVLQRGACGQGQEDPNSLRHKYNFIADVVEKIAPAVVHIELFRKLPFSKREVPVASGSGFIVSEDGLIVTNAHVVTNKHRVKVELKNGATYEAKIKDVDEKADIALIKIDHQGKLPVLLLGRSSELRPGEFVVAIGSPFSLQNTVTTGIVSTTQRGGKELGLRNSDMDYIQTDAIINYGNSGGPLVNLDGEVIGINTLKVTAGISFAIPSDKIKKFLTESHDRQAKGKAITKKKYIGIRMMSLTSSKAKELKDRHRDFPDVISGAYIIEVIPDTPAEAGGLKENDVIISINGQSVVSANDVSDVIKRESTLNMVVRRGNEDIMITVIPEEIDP
# SIAE confirm: human SIAE inhibition, confirmation; AID 1117263; 13% of 2,300 active; inhibition, % at 9.66 µM; SIAE FP-Rh activity-based probe, fluorescence polarization; shares compounds with SIAE primary;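 active = mean inhibition of the replicates above the hit cutoff set in the primary screen, cut at about 17% in these data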;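 note: 0% = SIAE with DMSO and probe and 100% = probe without SIAE; inhibitors lower polarization as more probe stays unbound to SIAE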
# The depositor's hits bear a star; x = no result shown. Shown are actives, neighbours in structure and some others; about 1.8% of the full set was active somewhere.
SMILES,SIAE primary,TCR-CD3 inh,Tn6 DDE FP,ABHD4 inh,DDE Tn7 FP inh,HTRA1 inhibitor,SIAE confirm
CC(=O)Nc1nnc(SCC(=O)NC(C)(C)C)s1,21*,7,-1,5,1,-3,-9
FC(F)Oc1ccc(NC(=S)NNc2ccnc3cc(Cl)ccc23)cc1,35*,-6,0,24,-2,15,0
CC(=O)Nc1cc(-c2cccc(NS(C)(=O)=O)c2)cn2c(-c3cccc(C(F)(F)F)c3)cnc12,-19,-3,-1,-27,-5,x,x
Cn1c(SCC(=O)c2ccc3c(c2)OCO3)nnc1-c1ccccn1,25*,1,3,0,-5,-4,1
COc1ccccc1NCc1nc2ccccc2n1C,0,x,6,3,2,x,x
COc1ccc(CC2CCN(c3ncnc4sccc34)CC2)cc1,1,x,-7,-3,9,x,x
Fc1ccc2nc(Nc3nc4cc5c(cc4s3)OCCO5)sc2c1,32*,-8,-17,12,0,-15,6
O=C(Cc1csc(NC(=O)c2ccccc2)n1)NO,22*,-6,-1,12,5,7,15
COc1ccc([C@@]23CCN=C2c2[nH]c4ccccc4c2CCN3)c(N)c1,19*,x,3,11,0,x,2
Cn1nnnc1SCC(=O)Nc1ccc(C(=O)N2CCN(Cc3ccccc3F)CC2)cc1,18*,4,-1,5,1,-4,5
CCc1nc2ccc(C(=O)NCCc3ccco3)cc2nc1CC,x,x,x,x,x,8,x
COc1cccc(OCCn2cc(/C=N/NC(=O)c3ccncc3)c3ccccc32)c1,31*,-2,-1,0,-5,1,0
Cc1ccccc1NC1=C/C(=N\S(=O)(=O)c2cccs2)c2ccccc2C1=O,7,-8,0,28,-4,18,x
O=C(Nc1ccc(N2CCCCC2)cc1)c1ccc([N+](=O)[O-])o1,19*,-7,-2,11,-5,16,6
COc1ccc(CCC[C@H](CCC(=O)N(c2ccccc2)c2ccccc2)CCc2ccccc2)cc1,7,x,-8,-9,5,x,x
O=C(N/N=C/c1ccc(OCc2ccccc2)cc1)c1ccncc1,6,-3,4,-9,-1,-16,x
O=C(O)CNc1ccccc1C(=O)O,38*,-3,5,9,-1,-1,1
NC(=O)C1CCN(c2nc(-c3ccc(OCc4ccccc4)cc3)cs2)CC1,4,x,-2,-12,1,x,x
COc1cc(OC)cc(C(=O)NCc2ccc3c(c2)cc(C)n3C)c1,1,-5,2,-5,0,1,x
COc1ccc(-n2c(SCc3nc4ccccc4[nH]3)nc3ccccc3c2=O)cc1,-22,x,5,1,1,x,x
CN(C)c1nc2c(N)ncnc2n1[C@H]1O[C@@H](CO)[C@H](O)[C@@H]1O,22*,1,-3,5,1,2,2
CC(=O)Nc1ccc(NC(=O)CSc2nnc(-c3ccco3)o2)cc1,-3,-9,-9,-6,-2,1,x
CC1(c2ccccc2Cl)NC(=O)N(CC(=O)N2CCc3ccccc3C2)C1=O (configuration not stated),1,5,0,3,5,-1,x
O=C(Nc1ccc(Nc2ccccc2)cc1)c1ccc(Cl)cc1[N+](=O)[O-],21*,-8,0,8,-5,x,5
CCc1ccc(NC(=O)Nc2ccc3c(c2)N(C)C(=O)CS3)cc1,24*,5,-14,4,-10,-17,1
SMILES,SIAE primary,TCR-CD3 inh,Tn6 DDE FP,ABHD4 inh,DDE Tn7 FP inh,HTRA1 inhibitor,SIAE confirm
O=C(O)c1ccc2c(c1)C1C=CCC1C(c1cc3c(cc1Br)OCO3)N2 (configuration not stated),5,5,7,-7,9,7,x
O=[N+]([O-])c1cccc(N/N=C/c2ccc(N3CCOCC3)cc2)c1,18*,-10,-9,8,-4,26,6
O=C(NCCc1csc(-c2cccnc2)n1)c1ccc(Br)o1,18*,6,-4,-2,-2,-3,-1
C/C(=N\Nc1nc2ccccc2[nH]1)c1cc2ccccc2o1,24*,-4,-13,29,-3,8,16
C/C(=N\Nc1nc2ccccc2[nH]1)c1ccc2c(c1)OCCO2,20*,4,-1,22,-5,14,13
COc1ccc(O)c(C=Nc2cc(NC(C)=O)c(Cl)cc2Cl)c1,18*,-7,6,-5,-4,-1,1
CCOC(=O)c1[nH]c2ccc(Br)cc2c1NC(=O)CCN1CCN(C(=O)OCC)CC1,18*,5,-5,-7,-9,-6,0
CCOC(=O)/C(=N\Nc1ccc(Cl)cc1)c1csc(Nc2ccccc2)n1,20*,2,-11,2,3,28,-3
COc1ccc(N2CCN(CCCNC(=O)Cc3ccc(C(F)(F)F)cc3)CC2)cc1,5,x,3,0,9,x,x
Fc1ccc2nc(Nc3nc4cc5c(cc4s3)OCO5)sc2c1,25*,-3,5,7,1,0,8
O=C(CSc1nnc(SCc2ccccc2Cl)s1)N/N=C/c1c[nH]c2ccccc12,28*,8,-3,-5,0,2,9
Cc1ccc(/C=C(\CCC(=O)O)c2nc3ccccc3s2)cc1[N+](=O)[O-],-18,-7,-10,-28,0,-18,x
CC(C)(C)c1ccc(C(=O)N2CCC(C(=O)NCc3ccco3)CC2)cc1,17*,-11,-2,-3,-1,3,1
O=C(NCc1cccs1)C1CCN(S(=O)(=O)c2ccc([N+](=O)[O-])cc2)CC1,7,x,-5,-2,-4,x,x
Cc1c(C(=O)Nc2ccccc2)c2ccc(C(F)(F)F)cc2n1O,25*,4,-3,-5,12,x,29*
Cc1ccc(Cn2cc(CN3[C@@H](Cc4ccccc4)COc4cc(Br)ccc4S3(=O)=O)nn2)cc1,1,x,5,4,5,x,x
O=C(COc1ccccc1)Nc1nc2cc3c(cc2s1)OCCO3,-22,6,13,-13,-1,3,x
COC(=O)[C@]12C[C@H](CC(=O)NCCCN3CCCC3=O)C(=O)N(Cc3ccc(Cl)cc3Cl)C1=C[C@H](C(C)C)O[C@@H]2C1CC1,-1,x,-3,6,-3,x,x
